Experimental data published in ChEMBL document CHEMBL1125361, “Effect of modification of the basic residues of dynorphin A-(1-13) amide on kappa opioid receptor selectivity and opioid activity” (J Med Chem, 1992).

Experiments:
[1] = target: Kappa-type opioid receptor (Cavia porcellus, UniProt P41144); assay: Inhibition of [3H]- bremazocine to opioid receptor kappa of guinea pig […] membranes was determined
Procedure, shortened: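 Guinea pig cerebellar membranes labelled with [3H]bremazocine at 4 °C with bestatin and 100 nM DAMGO present. Nonspecific binding defined with 1 μM Dyn A-(1-13)NH2. Ki from Cheng-Prusoff using KD 0.0549 nM for [3H]bremazocine.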

Cavia porcellus = organism: Cavia porcellus; assay: Potency was evaluated in guinea pig ileum relative to Dynorphin A.; type: functional
Procedure, shortened: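 Isolated guinea pig ileum; agonist dose–response curves were determined. In the experiments using norbinaltorphimine, the antagonist was added to the tissue bath 10 min before the agonist dose–response curve was run.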

[2] = target: Delta-type opioid receptor (Rattus norvegicus, UniProt P33533); assay: Inhibition of [3H]DPDPE to opioid receptor delta of rat fore brain membranes was determined; type: cell membranes, Membrane
Sequence of Delta-type opioid receptor (P33533 whole entry): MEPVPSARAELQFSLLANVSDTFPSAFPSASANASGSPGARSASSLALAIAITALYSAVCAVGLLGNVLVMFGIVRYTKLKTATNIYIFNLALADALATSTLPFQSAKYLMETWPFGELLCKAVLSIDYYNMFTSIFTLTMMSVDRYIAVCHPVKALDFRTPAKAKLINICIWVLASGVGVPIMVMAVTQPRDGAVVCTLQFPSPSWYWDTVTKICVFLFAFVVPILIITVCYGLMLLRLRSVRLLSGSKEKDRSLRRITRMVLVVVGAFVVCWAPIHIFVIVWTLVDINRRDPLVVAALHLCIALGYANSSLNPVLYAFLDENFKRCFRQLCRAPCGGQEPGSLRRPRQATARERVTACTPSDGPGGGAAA
Procedure, shortened: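 [3H]DPDPE displacement from rat forebrain membranes at 4 °C, peptidase inhibitors included. Nonspecific binding taken with 10 μM unlabeled DPDPE. Cheng-Prusoff Ki using KD 7.63 nM.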

[3] = target: Opioid receptor (mu and kappa) (Cavia porcellus, UniProt P41144+P97266); assay: Opioid receptor activity in guinea pig ileum; type: functional, tissue-based
Procedure, shortened: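 Isolated guinea pig ileum in tissue bath, agonist dose-response curves. When norbinaltorphimine was used, the antagonist was added 10 min before the agonist dose-response determination.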

Mu-type opioid receptor = Mu-type opioid receptor (Rattus norvegicus, UniProt P33535); assay: Inhibition of [3H]DAMGO to opioid receptor mu of rat fore brain membranes was determined; type: cell membranes, Membrane
Sequence of Mu-type opioid receptor (P33535 whole entry): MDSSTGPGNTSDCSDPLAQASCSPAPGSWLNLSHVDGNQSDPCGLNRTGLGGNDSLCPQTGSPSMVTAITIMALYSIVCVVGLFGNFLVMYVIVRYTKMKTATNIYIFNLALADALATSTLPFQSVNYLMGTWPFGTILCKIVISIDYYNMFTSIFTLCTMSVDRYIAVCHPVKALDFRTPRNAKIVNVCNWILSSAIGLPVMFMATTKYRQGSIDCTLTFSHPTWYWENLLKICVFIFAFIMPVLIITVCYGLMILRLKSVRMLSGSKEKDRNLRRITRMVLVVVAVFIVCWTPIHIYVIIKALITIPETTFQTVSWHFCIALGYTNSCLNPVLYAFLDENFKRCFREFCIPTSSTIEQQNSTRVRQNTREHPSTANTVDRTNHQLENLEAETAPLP
Procedure, shortened: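 Rat forebrain membranes with [3H]DAMGO at 4 °C in presence of peptidase inhibitors. Nonspecific binding defined by 10 μM levorphanol. Ki derived via Cheng-Prusoff, KD 0.314 nM.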

Sequence of Kappa-type opioid receptor (P41144 whole entry): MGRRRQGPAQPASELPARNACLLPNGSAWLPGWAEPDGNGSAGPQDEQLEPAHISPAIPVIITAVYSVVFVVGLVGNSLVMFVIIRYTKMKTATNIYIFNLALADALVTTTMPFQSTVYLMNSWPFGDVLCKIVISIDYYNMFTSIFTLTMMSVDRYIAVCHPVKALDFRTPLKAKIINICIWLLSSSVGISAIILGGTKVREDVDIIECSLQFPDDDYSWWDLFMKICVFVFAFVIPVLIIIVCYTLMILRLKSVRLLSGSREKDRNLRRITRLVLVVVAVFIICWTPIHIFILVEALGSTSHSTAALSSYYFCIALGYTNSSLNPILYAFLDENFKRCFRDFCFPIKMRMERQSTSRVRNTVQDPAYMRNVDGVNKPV

**Q.** What does the source list for `CC[C@H](C)[C@H](NC(=O)[C@H](CCCN=C(N)N)NC(=O)[C@H](CCCN=C(N)N)NC(=O)[C@H](CC(C)C)NC(=O)[C@H](Cc1ccccc1)NC(=O)CNC(=O)CNC(=O)[C@@H](N)Cc1ccc(O)cc1)C(=O)N[C@@H](CCCN=C(N)N)C(=O)N1CCC[C@H]1C(=O)N[C@@H](CCCCN)C(=O)N[C@@H](CC(C)C)C(=O)N[C@@H](CCCCNC(C)=O)C(N)=O`?
**A.** Ki [1]: 0.15 nM; Relative potency (Cavia porcellus): 126%; Ki [2]: 4.6 nM; IC50 [3]: 0.19 nM; Ki (Mu-type opioid receptor): 0.061 nM

**Q.** Which results are given for `CC[C@H](C)[C@H](NC(=O)[C@H](CCCN=C(N)N)NC(=O)[C@H](CCCN=C(N)N)NC(=O)[C@H](CC(C)C)NC(=O)[C@H](Cc1ccccc1)NC(=O)CNC(=O)CNC(=O)[C@@H](N)Cc1ccc(O)cc1)C(=O)N[C@@H](CCCN=C(N)N)C(=O)N1CCC[C@H]1C(=O)N[C@@H](CCCCN)C(=O)N[C@@H](CC(C)C)C(=O)N[C@@H](CCCCN)C(N)=O`?
**A.** Ki [1]: 0.023 nM; Relative potency (Cavia porcellus): 100%; Ki [2]: 1.9 nM; IC50 [3]: 0.24 nM; Ki (Mu-type opioid receptor): 0.4 nM

**Q.** For `CC[C@H](C)[C@H](NC(=O)[C@H](CCCN=C(N)N)NC(=O)[C@H](CCCN=C(N)N)NC(=O)[C@H](CC(C)C)NC(=O)[C@H](Cc1ccccc1)NC(=O)CNC(=O)CNC(=O)[C@@H](N)Cc1ccc(O)cc1)C(=O)N[C@@H](CCCN=C(N)N)C(=O)N1CCC[C@H]1C(=O)N[C@@H](CCCCNC(C)=O)C(=O)N[C@@H](CC(C)C)C(=O)N[C@@H](CCCCN)C(N)=O`, which Ki [1] is on record?
**A.** 0.053 nM

**Q.** And the Relative potency (Cavia porcellus)?
**A.** 148%

**Q.** What about the Ki [2] of the same compound?
**A.** 0.45 nM

**Q.** And the IC50 [3]?
**A.** 0.16 nM

**Q.** What about the Ki (Mu-type opioid receptor) of the same compound?
**A.** 0.03 nM

**Q.** Which results are given for `CC[C@H](C)[C@H](NC(=O)[C@H](CCCN=C(N)N)NC(=O)[C@H](CCCN=C(N)N)NC(=O)[C@H](CC(C)C)NC(=O)[C@H](Cc1ccccc1)NC(=O)CNC(=O)CNC(=O)[C@@H](N)Cc1ccc(O)cc1)C(=O)N[C@@H](CCCCNC(C)=O)C(=O)N1CCC[C@H]1C(=O)N[C@@H](CCCCN)C(=O)N[C@@H](CC(C)C)C(=O)N[C@@H](CCCCN)C(N)=O`?
**A.** Ki [1]: 0.0042 nM; Relative potency (Cavia porcellus): 91%; Ki [2]: 1.3 nM; IC50 [3]: 0.26 nM; Ki (Mu-type opioid receptor): 0.043 nM

**Q.** How did the Ki [1] turn out when H-YGGFLK(Ac)RIRPKLK-NH2 was run?
**A.** 0.024 nM

**Q.** And the Relative potency (Cavia porcellus)?
**A.** 37%

**Q.** And the Ki [2]?
**A.** 0.42 nM

**Q.** And the IC50 [3]?
**A.** 0.64 nM

**Q.** What about the Ki (Mu-type opioid receptor) of the same compound?
**A.** 0.018 nM

**Q.** What does the source list for “H-YGGFLKRIRPKLK-NH2 [listing 1 of 2 here]”?
**A.** Relative potency (Cavia porcellus): 94%; IC50 [3]: 0.25 nM

**Q.** With “H-YGGFLKRIRPKLK-NH2 [listing 2 of 2 here]” as the compound, how does the Ki [1] read?
**A.** 0.02 nM

**Q.** And the Ki [2]?
**A.** 5.9 nM

**Q.** What about the Ki (Mu-type opioid receptor) of the same compound?
**A.** 0.075 nM

**Q.** For H-YGGFLRK(Ac)IRPKLK-NH2, which Ki [1] is on record?
**A.** 0.14 nM

**Q.** What about the Relative potency (Cavia porcellus) of the same compound?
**A.** 69%

**Q.** What about the Ki [2] of the same compound?
**A.** 1.1 nM

**Q.** What about the IC50 [3] of the same compound?
**A.** 0.34 nM

**Q.** What about the Ki (Mu-type opioid receptor) of the same compound?
**A.** 0.18 nM

**Q.** Which Relative potency (Cavia porcellus) does the source give for “H-YGGFLRKIRPKLK-NH2 [listing 1 of 2 here]” here?
**A.** 122%

**Q.** What about the IC50 [3] of the same compound?
**A.** 0.19 nM

**Q.** Which results are given for “H-YGGFLRKIRPKLK-NH2 [listing 2 of 2 here]”?
**A.** Ki [1]: 0.021 nM; Ki [2]: 1.6 nM; Ki (Mu-type opioid receptor): 0.055 nM

**Q.** With “H-YGGFLRRIKPKLK-NH2 [listing 1 of 2 here]” as the compound, how does the Relative potency (Cavia porcellus) read?
**A.** 89%

**Q.** And the IC50 [3]?
**A.** 0.27 nM

**Q.** For “H-YGGFLRRIKPKLK-NH2 [listing 2 of 2 here]”, which Ki [1] is on record?
**A.** 0.0067 nM

**Q.** What about the Ki [2] of the same compound?
**A.** 1.9 nM

**Q.** And the Ki (Mu-type opioid receptor)?
**A.** 0.046 nM
